In the EternaBench riboswitch data:

Tested on: MS2 coat protein
Assay: apparent Kd, MS2 coat protein; higher = weaker binding; RNA-MaP array; FMN 200 µM where present
Summary of the method: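 Stalled E. coli RNA polymerase produced the designs on Illumina sequencing-chip clusters. SNAP-549-labelled MS2 coat protein was added from 0.7 or 1.5 nM, doubling to 3 µM, without and then with constant ligand, in 100 mM Tris-HCl pH 7.5, 80 mM KCl, 4 mM MgCl2, BSA, DTT, yeast tRNA and Tween-20. The apparent Kd is the median of filtered per-cluster fits of green signal normalised to red-channel RNA signal and control-cluster median Fmax.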

[1] = designed as: OFF switch for flavin mononucleotide, no ligand
[2] = ligand present: flavin mononucleotide, designed as: OFF switch for flavin mononucleotide
[3] = designed as: ON switch for flavin mononucleotide, no ligand
[4] = ligand present: flavin mononucleotide, designed as: ON switch for flavin mononucleotide

Sequence | apparent Kd [1] [nM] | apparent Kd [2] [nM] | apparent Kd [3] [nM] | apparent Kd [4] [nM]
AUUUGAAUCGUAGGAUAUCGCUUAAAUUUAACACGAGAAGGACGAACAUGAGGAUCACCCAUGUAUCAUGGUGUAGAUAAUUUG | 82.5 | 353 | – | –
AUUUGAAUCGUAGGAUAUCGCUUAAAUUUACCACGAGAAGGACGAACAUGAGGAUCACCCAUGUAUCAUGGUGUAGAUAAUUUG | 68.2 | 249 | – | –
AUUUGACACGUAGGAUAUCGCUCAAAUUUAACACGAGAAGGACGAACAUGAGGAUCACCCAUGUAACAUGGAGUAGUUUAUUUG | 76.6 | 111 | – | –
AUUUUAUAAUAGAAGGUAGACUUCAUGAGGAUCACCCAUGUGUUGGUACUAAGGAUAUGUAAUAACAUGAGGAUCACCCAUGUC | – | – | 53.3 | 51.7
AUUUUGUGAGGAUAUUAGUUUUAUGAUUGGAGGAGUUUGGCUGAGAAGGCACAUGAGGAUCACCCAUGUAAAUC | 35.3 | 41.1 | – | –
AUUUUUUAUGUAGGAUAUGCUUGUGGUAAGAUAGCAGAAGGACAUGAGGAUCACCCAUGUUAAUGAUAGAGAUUUUAUGUUGGU | 38.8 | 58.8 | – | –
AUUUUUUGUCAUGUACAUGAUGAACAUGAGGAUCACCCAUGUAGAAGGAAUUUUUUUAAGUUUAGUUAGGAUAUACAUAUAUUU | 16.6 | 10.8 | – | –
CAAAACUGAGGAUAUACAUGAGGAUCACCCAUGUCCAAGGUCCUGGGCGGAUGCUGCUGUAGAAGGCGGAAAGA | 22.4 | 32.4 | – | –
CAAAAGUAUAACAAUUUCAAGGCACAGGAUAUGAGUGUGCACAUGAGGAUCACCCAUGUUAUAACUUAGAAGGGUGACCAUUGC | – | – | 427 | 368
CAAAGCAGUAAGGAUAUAUGGUAGCCAGUUACCGUAGAAGGUAUAACAUGAGGAUCACCCAUGUCCAUAUGAUU | 56.8 | 57.7 | – | –
CAAAGUUGGUAAGGAUAUCCCACAUUAUUCUGACCCGUGCAAGCUACAUGAGGAUCACCCAUGUGGGAGAAGGUGCGUUAAAGC | 372 | 219 | – | –
CAAGGGCAUGAGAAGGCAUAAUUUAUAUUACCACAUGUUUACAUGAGGAUCACCCAUGUUACCUAUGAGGAUAUCAUGCCUACA | 12.7 | 10.2 | – | –
CAAGGUGGAGGAUAUACAUGAGGAUCACCCAUGUAAGGACAAUAAAUAAGAUGAAGAAGUAGAAGGCCACUCAA | 41.4 | 46.3 | – | –
CAAGUACCAGAGGAUAUGGCGGUGCACUCCGUGCCAGAAGGUUGGACAUGAGGAUCACCCAUGUGCGAUUAGCU | 26 | 27.1 | – | –
CAAUCUGCAGGAUAUACAUGAGGAUCACCCAUGUAAGGACAAUAAAUAAGAAGAAGAAGUAGAAGGGCAGACAA | 30.1 | 31.8 | – | –
CAAUUUAGCGAGAAGGAGCGCCCGUAGGUACAUGAGGAUCACCCAUGUCCUUUGUGCUCUACGCGCUAGGAUAUCGAUAAACAG | 20.9 | 116 | – | –
CACAAGAAAGUCGAAGGUUGAAGUAGAAGGUCUAUAACAUGACAUGAGGAUCACCCAUGUGCCAAGAAGGAUAUGCUUUAAUCG | 7.97 | 6.53 | – | –
CACAUUUUAACAGGAUAUGUAUGGUUGCUUAUUAUUGCAAAUUCAAUUAUUACAGAAGGGUUAUACAUGAGGAUCACCCAUGUG | – | – | 26.5 | 16.8
CACCGACCCUAUGUGUUCUAGACAUGAGGAUCACCCAUGUAUAGAAGGGUCUUCGCGAAACGCAGACAGGAUAUGUACAGGAGU | 6.58 | 9.89 | – | –
CACCGUUACACAGGAUAUCUUACAUGAGGAUCACCCAUGUAAUAAAUGAGAAUUUCGAAUGUAUUAGAGAAGGGUGGAAUCGGC | 37.7 | 90.2 | – | –
CACGAUGAUGUAGGAUAUAUGCUGGAAUACAGCAUAGAAGGACAUGAGGAUCACCCAUGUUAAGUGCCUCCAAAUAACAUCGUG | 15.7 | 21.7 | – | –

Sequence | apparent Kd [1] [nM] | apparent Kd [2] [nM] | apparent Kd [3] [nM] | apparent Kd [4] [nM]
CACGGAAACGUGAAACGUAGCAUACGAGAAGGCUGAUCCACGACAUGAGGAUCACCCAUGUAGUUAGAGGAUAUUGGAUGCUAC | – | – | 57.7 | 12.2
CACGGAUAGUAGAAGGGUGACAUGAGGAUCACCCAUGUACUUAUUUAUUUAUUACUAUUUGAUACACAGGAUAUACUAUCCGUG | – | – | 956 | 279
CACGUCUGAGGAUAUCGUUUUUUGUACAUGAGGAUCACCCAUGUCCAAUUUUGUAUAUUACGAGAAGGCAGUGGAA | 12.9 | 19.7 | – | –
CACUCAGGCACAUGAGGAUCACCCAUGUCCCGGAAGCCGAGACAGGAUAUGUGCCUCGAAUGUGCACAGAAGGGUCUACUAUAU | – | – | 226 | 180
CACUCGUGUCUAGGAUAUGAGUGACAAGCACGAGAUUUUCUCGACGCUAGCUCAGAAGGAGACAUGAGGAUCACCCAUGUAAGG | 85.3 | 16.6 | – | –
CACUGCAAUGUAGGAUAUCGACUGGAAUACAGUCGAGAAGGACAUGAGGAUCACCCAUGUACUAUGAGUGAAUAAUAAGCAGUG | 88.9 | 834 | – | –
CACUUAGGCACAUGAGGAUCACCCAUGUCCCGGGAGCCGAGACAGGAUAUGUGCCUCGAAUGUGCACAGAAGGGUCUACUAUGU | – | – | 165 | 229
CAGAAGUCAGGAUAUCCAUGGCGGCACUUGCGUGGUGGCGUGGAGAAGGGACAUGAGGAUCACCCAUGUAAAGA | 59.1 | 48.2 | – | –
CAGACACAUCUAGGAUAUGGUGAUGCUCAAAACACAUGAGGAUCACCCAUGUAGCCUGUGUAUAAUCAGAAGGAGAACCGUGUA | – | – | 84.6 | 500
CAGACCGGCGCAGGAUAUGUCGACAUGAGGAUCACCCAUGUAAGCCUCGUCUGGUCCGGUGUGUGACAGAAGGGUGUCGGCCAA | 13.1 | 38.1 | – | –
CAGCACUGUCGAGAGGAUAUGCGGUGAUGGACAUGAGGAUCACCCAUGUUAGCGACAGCAUCACGGCAGAAGGCUCUACUGCUGC | – | – | 13.2 | 12.2
CAGCACUGUCGAGAGGAUAUGCGGUGAUGGACAUGAGGAUCACCCAUGUUAGCGACAGCAUCACGGCAGAAGGCUCUGCUGCUGC | – | – | 59.4 | 16.9
CAGCAGUGUAAGAAGGCUGCUCCGAUAAGGAGCAGAGGAUAUUACAUGAGGAUCACCCAUGUAUGAACCAAUAGCUGAAAUAAA | 9.12 | 85.3 | – | –
CAGCGAUAGCUGAACAAUCUAUCUGAGGAUAUUCAUAAAACAUGAGGAUCACCCAUGUAAAAUUGGGAGAAGGCAGAUAGAUUG | – | – | 12.6 | 4.69
CAGCGAUAGCUGAACAAUCUAUCUGAGGAUAUUCAUGAUAAACAUGAGGAUCACCCAUGUAAUUGGGAGAAGGCAGAUAGAUUG | – | – | 441 | 19.3
CAGCGCUGUCGAGAGGAUAUGCGGUGAUGGACAUGAGGAUCACCCAUGUUAGCGACAGCAUCACGGCAGAAGGCUCUACCCGCUG | – | – | 13.2 | 12.8
CAGCGGGUCUUCAGGGUAAUGAACAUGAGGAUCACCCAUGUGCAGGAUAUGACGGAUCCGCACCGUCAGAAGGGCACUAAGUGA | 26.7 | 32.5 | – | –
CAGCUGAAUGUGAGGAUAUGUCUAGCCUCGGCUAGACAGAAGGCACAUGAGGAUCACCCAUGUCUCAACAGCUG | 38.8 | 675 | – | –
CAGCUGAAUGUGAGGAUAUUACGAGCUUCGGCUCGUGAGAAGGCACAUGAGGAUCACCCAUGUCUCAACAGCUG | 38.5 | 540 | – | –
CAGGUAGACUGAGGAUAUACAAAAGACCUAGUCUAUCUAGGUCAAAUCACAUGAGGAUCACCCAUGUAGAAGGCAGUCUGCCUG | 16.8 | 27.3 | – | –
